One test has as its system OVCAR-8. The test can be described thus: Cytotoxicity against human OVCAR8 cells after 72 hrs by MTT assay. The format is functional, cell-based. Particulars: OVCAR-8, 72 h. Put shortly: (§1)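 Cells kept in RPMI-1640 with 10% FBS, 2 mM glutamine, penicillin/streptomycin, at 37 °C under 5% CO2. Seeded at 10^5 cells/well (adherent) or 0.5×10^5 cells/well (suspension). After 24 h, compounds in DMSO (0.09–25 μg/mL) added for 72 h; doxorubicin positive control. Medium then replaced with 0.5 mg/mL MTT for 3 h, formazan dissolved in DMSO, absorbance read at 595 nm as % of control; IC50 derived.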

Another test concerns A549. The test can be described thus: Cytotoxicity against human A549 cells after 72 hrs by MTT assay. Format: functional, cell-based. Particulars: A549, 72 h. Put shortly: as §1
(In general: Formazan colour is commonly taken as a measure of viable cells.)

For another test, the system named is MDA-MB-435. The test can be described thus: Cytotoxicity against human MDA-MB-435 cells after 72 hrs by MTT assay. Format: functional, cell-based. Particulars: MDA-MB-435, 72 h. Put shortly:
as §1

The next test deals with PC-3. The test can be described thus: Cytotoxicity against human PC3 cells after 72 hrs by MTT assay. Format: functional, cell-based. Particulars: PC-3, 72 h. Put shortly:
as §1

The subject of another test is SF-295. The test can be described thus: Cytotoxicity against human SF295 cells after 72 hrs by MTT assay. Format: functional, cell-based. Particulars: SF-295, 72 h. The method, boiled down: as §1
In another test the test system is HL-60. The test can be described thus: Cytotoxicity against human HL60 cells after 72 hrs by MTT assay. Format: functional, cell-based. The conditions noted are these: HL-60, 72 h. The method, boiled down: as §1
A further test relates to HCT-8. The test can be described thus: Cytotoxicity against human HCT8 cells after 72 hrs by MTT assay. Format: functional, cell-based. The conditions noted are these: HCT-8, 72 h. The method, boiled down:
as §1

In the next test the test system is UACC-257. The test can be described thus: Cytotoxicity against human UACC257 cells after 72 hrs by MTT assay. Format: functional, cell-based. The conditions noted are these: UACC-257, 72 h. Put shortly: as §1
The next test deals with A704. The test can be described thus: Cytotoxicity against human A704 cells after 72 hrs by MTT assay. The conditions noted are these: A704, 72 h. Format: functional, cell-based. Put shortly: as §1
Another test has as its system PBMC. The test can be described thus: Cytotoxicity against human PBMC cells after 72 hrs by alamar blue assay. Format: cell-based. Put shortly: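 PBMC came from heparinized blood of healthy non-smoking donors and were isolated by Ficoll-Hypaque density gradient. Cultured in RPMI-1640 with 20% FBS, glutamine and antibiotics, with 2% phytohemagglutinin. Plated at 3×10^5 cells/well; after 24 h, compounds in DMSO (0.09–25 μg/mL) added for 72 h; doxorubicin positive control. Resazurin added 24 h before end; absorbance read at 570 and 595 nm as % of control.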

Consider twelve compounds from ChEMBL document CHEMBL1153609, “Synthesis and cytotoxic activity of alpha-santonin derivatives” (Eur J Med Chem, 2009).

The structures appear in SMILES notation. Bounds are passed on as bounds.

In the case of `CC1=C2[C@H]3OC(=O)[C@@H](C)[C@@H]3CC[C@@](C)(O)[C@@H]2CC1=O`, the half-maximal inhibitory concentration (IC50) with OVCAR-8, with A549, with MDA-MB-435, with PC-3, in the test on SF-295 and in the test with HL-60 was more than 100 µM in each case. Besides, the IC50 in the test on HCT-8, in the test on UACC-257 and in the test on A704 was more than 100 µM each time.
Regarding `CC1=C2[C@H]3OC(=O)[C@](C)([Se]c4ccccc4)[C@@H]3CC[C@@]2(C)C=CC1=O`, the IC50 in the test on OVCAR-8, in the test with A549, with MDA-MB-435, in the test on PC-3, with SF-295 and in the test on HL-60 was more than 100 µM in each case. Also, the IC50 in the test with HCT-8, in the test on UACC-257 and in the test with A704 was more than 100 µM throughout.
As for `CC(=O)O[C@]1(C)CC[C@H]2[C@H](C)C(=O)O[C@@H]2C2=C(C)C(=O)C[C@H]21`, the IC50 with OVCAR-8, in the test with A549, with MDA-MB-435, in the test on PC-3, in the test with SF-295 and in the test with HL-60 was more than 100 µM each time. In addition, the IC50 with HCT-8, in the test with UACC-257 and in the test on A704 was more than 100 µM throughout.
As for `C=C1C(=O)O[C@@H]2C3=C(C)C(=O)C=C[C@]3(C)CC[C@@H]12`, the concentration for half-maximal inhibition (IC50) (in general, the midpoint of a concentration-inhibition curve) with OVCAR-8 was 6.94 µM; in the test with A549, 13.4 µM; in the test with PBMC, 3.23 µM; in the test on MDA-MB-435 it was 6.74 µM; in the test on PC-3, 13 µM; with SF-295, 2.7 µM. Moreover, the IC50 is 1.14 µM in the test with HL-60, 2.92 µM with HCT-8, 6.05 µM in the test on UACC-257 and 10.1 µM in the test on A704.
Consider `C=C1C(=O)O[C@@H]2C3=C(C)C(=O)C[C@H]3[C@](C)(OC(C)=O)CC[C@@H]12`, for which the IC50 in the test with OVCAR-8 was determined as 8.67 µM; in the test with A549, 10.2 µM; in the test on PBMC it was 13.5 µM; with MDA-MB-435, 8.84 µM; in the test on PC-3, 14.4 µM; in the test with SF-295 it was 3.06 µM. Besides, the IC50 in the test on HL-60 is 1.6 µM; with HCT-8 it was 0.36 µM; in the test on UACC-257, 7.76 µM; with A704 it was 9.24 µM.
Take `CC1=C2[C@H]3OC(=O)[C@@H](C)[C@@H]3CC[C@@](C)(O)[C@@H]2C[C@@H]1O`: the 50% inhibitory concentration (IC50) in the test on OVCAR-8, in the test on A549, in the test on MDA-MB-435, in the test on PC-3, in the test with SF-295 and in the test with HL-60 was more than 100 µM in each case. Further, the half-maximal inhibitory concentration (IC50) with HCT-8, with UACC-257 and with A704 was more than 100 µM throughout.
Take `CC(=O)O[C@]1(C)CC[C@H]2[C@H](C)C(=O)O[C@@H]2C2=C(C)[C@@H](O)C[C@H]21`: the IC50 with OVCAR-8, in the test on A549, in the test with MDA-MB-435, in the test on PC-3, in the test with SF-295 and in the test with HL-60 was more than 100 µM in each case. Further, the IC50 with HCT-8, with UACC-257 and in the test with A704 was more than 100 µM throughout.
In the case of `C=C1C(=O)O[C@H]2[C@H]1CC[C@]1(C)C3(C)C(=O)C=CC231` (some centres not stated), the concentration for half-maximal inhibition (IC50) in the test on OVCAR-8 came out at 3.88 µM; in the test on A549, 14.5 µM; in the test with PBMC, 13.4 µM; in the test with MDA-MB-435 it was 4.57 µM; with PC-3, 5.07 µM; with SF-295, 2.15 µM. Moreover, the concentration for half-maximal inhibition (IC50) was found to be 2.3 µM with HL-60, 1.96 µM in the test with HCT-8, 4.87 µM with UACC-257 and 3.61 µM with A704.
`COc1cccc2c1C(=O)c1c(O)c3c(c(O)c1C2=O)C[C@@](O)(C(=O)CO)C[C@@H]3O[C@H]1C[C@H](N)[C@H](O)[C@H](C)O1` [DOXORUBICIN]: the IC50 was 0.51 µM with OVCAR-8; 0.72 µM with A549; 1.77 µM in the test with PBMC; 0.96 µM in the test with MDA-MB-435; 1.32 µM in the test on PC-3; 0.48 µM in the test with SF-295. Besides, the concentration for half-maximal inhibition (IC50) in the test with HL-60 stood at 0.04 µM; with HCT-8, 0.02 µM; with UACC-257, 0.6 µM; with A704 it was 2 µM.
With `CC(C)=C1CC[C@H]2[C@H](C)C(=O)O[C@@H]2/C1=C\CC(=O)O` [ISOFOTOSANTONIC ACID], the 50% inhibitory concentration (IC50) in the test with OVCAR-8, in the test on A549, in the test with MDA-MB-435, with PC-3, with SF-295 and in the test on HL-60 was more than 100 µM in each case. Also, the 50% inhibitory concentration (IC50) in the test with HCT-8, in the test with UACC-257 and in the test on A704 was more than 100 µM in each case.
`C[C@@H]1C(=O)O[C@H]2[C@H]1CC[C@]1(C)C3(C)C(=O)C=CC231` (some centres not stated) [LUMISANTONIN]: the IC50 in the test with OVCAR-8 was 49.8 µM; in the test on A549 it was 69.4 µM; in the test with MDA-MB-435, 91.5 µM; in the test with PC-3, 66.5 µM; in the test on SF-295, 68.8 µM; in the test with HL-60 it was 80.2 µM. The results for the IC50 in the test with HCT-8, in the test with UACC-257 and in the test with A704 were 59.2 µM, more than 100 µM and 85.4 µM, respectively.
As for `CC1=C2[C@H]3OC(=O)[C@@H](C)[C@@H]3CC[C@@]2(C)C=CC1=O` [SANTONIN], the IC50 in the test on OVCAR-8, in the test with A549, with MDA-MB-435, in the test with PC-3, in the test on SF-295 and in the test with HL-60 was more than 100 µM in each case. Also, the IC50 with HCT-8, in the test with UACC-257 and with A704 was more than 100 µM in each case.
